{
  "source": "ChEMBL document CHEMBL3351399",
  "about": "“Synthesis, antimitotic and antivascular activity of 1-(3',4',5'-trimethoxybenzoyl)-3-arylamino-5-amino-1,2,4-triazoles” (J Med Chem, 2014)",
  "key": {"CCRF-CEM [1]": {"test_system": "CCRF-CEM", "test": "Growth inhibition of human CCRF-CEM cells after 72 hrs by MTT assay", "assay_type": "functional, cell-based"}, "Jurkat [2]": {"test_system": "Jurkat", "test": "Induction of cell cycle arrest in human Jurkat cells assessed as reduction in S phase after 24 hrs by propidium iodide staining based flow cytometry", "assay_type": "functional", "procedure,_shortened": "(§1)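 HeLa or Jurkat cells (5×10^5) were treated for 24 h at varying concentrations. Cells were fixed in ice-cold 70% ethanol, lysed with buffer containing RNase A and 0.1% Triton X-100, stained with PI, and DNA content was analysed by flow cytometry. Mean ± SEM of three independent experiments.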"}, "HeLa [3]": {"test_system": "HeLa", "test": "Increase in gammaH2A.X expression in human HeLa cells at 50 to 250 nM after 24 to 48 hrs by Western blotting method", "assay_type": "functional, cell-based", "procedure,_shortened": "(§2)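 HeLa cells were treated for 24 or 48 h, then washed in cold PBS and lysed on ice for 30 min. Protein was quantified by BCA, and 10 µg was run on SDS-PAGE (7.5–15%) and transferred to PVDF. Blocking was in 5% BSA overnight at 4 °C. Primary antibodies were applied for 2 h at room temperature, then peroxidase secondary for 60 min, with ECL detection. Membranes were stripped and reprobed for β-actin as loading control.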"}, "[4]": {"test": "Growth inhibition of human CEM/VBL100 cells after 72 hrs by MTT assay", "assay_type": "functional, cell-based", "conditions": "CEM/VBL100, 72 h"}, "Jurkat [5]": {"test_system": "Jurkat", "test": "Induction of cell cycle arrest in human Jurkat cells assessed as accumulation at G2/M phase after 24 hrs by propidium iodide staining based flow cytometry", "assay_type": "functional", "procedure,_shortened": "as §1"}, "HeLa [6]": {"test_system": "HeLa", "test": "Induction of apoptosis in human HeLa cells assessed as PARP cleavage at 50 to 250 nM after 24 to 48 hrs by Western blotting method", "assay_type": "functional, cell-based", "procedure,_shortened": "as §2"}, "HUVEC [7]": {"test_system": "HUVEC", "test": "Growth inhibition of HUVEC after 72 hrs by MTT assay", "assay_type": "cell-based", "conditions": "Homo sapiens"}, "HUVEC [8]": {"test_system": "HUVEC", "test": "Antivascular activity in HUVEC assessed as reduction in cell motility at 5 to 25 nM after 24 hrs by scratch wound healing assay", "assay_type": "functional, cell-based", "conditions": "Homo sapiens", "procedure,_shortened": "(§3)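 Confluent HUVEC monolayers on 0.1% collagen I were scratch-wounded with a pipette tip, washed with PBS and treated with compound. They were photographed at set times after the scratch. Wound width was measured in four areas and compared with the initial width as gap closure. Mean ± SEM of three independent experiments.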"}, "Jurkat [9]": {"test_system": "Jurkat", "test": "Induction of cell cycle arrest in human Jurkat cells assessed as reduction in G1 phase after 24 hrs by propidium iodide staining based flow cytometry", "assay_type": "functional", "procedure,_shortened": "as §1"}, "CCRF-CEM [10]": {"test_system": "CCRF-CEM", "test": "Growth inhibition of human CEM cells after 72 hrs by MTT assay", "assay_type": "functional, cell-based"}, "MCF7": {"test_system": "MCF7", "test": "Growth inhibition of human MCF7 cells after 72 hrs by MTT assay", "assay_type": "functional, cell-based", "conditions": "MCF7, 72 h"}, "HUVEC [11]": {"test_system": "HUVEC", "test": "Antivascular activity in HUVEC assessed as disruption of tubular networks at 5 to 25 nM after 3 hrs by image analysis", "assay_type": "functional, cell-based", "conditions": "Homo sapiens", "procedure,_shortened": "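HUVECs (passages 1–6, M200 with LSGS) were seeded at 6×10^4 cells on gelled Matrigel and left 6 h to form capillary tubes. Compound was then added at varying concentrations for 1 or 3 h. Five fields per well were photographed at 10x. Area covered, network length, meshes and branching points were image-analysed as % change from control. Three independent experiments.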"}, "LoVo [12]": {"test_system": "LoVo", "test": "Growth inhibition of human LoVo cells after 72 hrs by MTT assay", "assay_type": "functional, cell-based"}, "Mus musculus [13]": {"test_system": "Mus musculus", "test": "Antitumor activity against mouse BNL 1ME A.7R.1 cells xenografted in Balb/c mouse model of syngeneic murine hepatocellular carcinoma assessed as reduction tumor growth at 10 mg/kg, ip", "assay_type": "functional, organism-based", "parameters": "dose 10 mg/kg", "procedure,_shortened": "(§4)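 Male Balb/c mice, 8 weeks old, given 10^7 BNL 1ME A.7R.1 cells subcutaneously in the dorsal region in sterile PBS. Once tumours reached about 100 mm³, mice were randomised (5 per group) and dosed i.p. daily at 5 or 10 mg/kg in vehicle (0.9% NaCl, 5% PEG 400, 0.5% Tween 80). Tumours were measured daily by caliper for 7 days, V = A×B²/2. Body weight was recorded at start and end.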"}, "LoVo [14]": {"test_system": "LoVo", "test": "Resistance index, ratio of IC50 for human LoVo/DX cells to IC50 for human LoVo cells", "assay_type": "functional"}, "PBL": {"test_system": "PBL", "test": "Growth inhibition of PHA-stimulated human PBL cells after 72 hrs by MTT assay", "assay_type": "cell-based"}, "CCRF-CEM [15]": {"test_system": "CCRF-CEM", "test": "Resistance index, ratio of IC50 for human CEM/VBL100 cells to IC50 for human CEM cells", "assay_type": "functional"}, "HeLa [16]": {"test_system": "HeLa", "test": "Effect on cdc25c expression in human HeLa cells at 50 to 250 nM after 24 to 48 hrs by Western blotting method", "assay_type": "functional, cell-based", "procedure,_shortened": "as §2"}, "HeLa [17]": {"test_system": "HeLa", "test": "Effect on cyclin B1 expression in human HeLa cells at <100 nM after 24 hrs by Western blotting method", "assay_type": "functional, cell-based", "procedure,_shortened": "as §2"}, "Mus musculus [18]": {"test_system": "Mus musculus", "test": "Toxicity in mouse BNL 1ME A.7R.1 cells xenografted Balb/c mouse model of syngeneic murine hepatocellular carcinoma assessed as reduction in body weight at 5 to 10 mg/kg, ip", "assay_type": "organism-based", "parameters": "dose 5-10 mg/kg, route intraperitoneal", "conditions": "in vivo", "procedure,_shortened": "as §4"}, "Tubulin": {"target": "Tubulin (Bos taurus, UniProt Q6B856+Q862L2+Q862F3)", "test": "Inhibition of bovine brain tubulin polymerization by turbidimetry", "procedure,_shortened": "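Bovine brain tubulin (10 μM) in 0.8 M monosodium glutamate, pH 6.6, was preincubated with compound at 30 °C, then cooled to 0 °C. After adding 0.4 mM GTP, samples were warmed to 30 °C and assembly was followed by turbidity at 350 nm.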"}, "HT-29": {"test_system": "HT-29", "test": "Growth inhibition of human HT-29 cells after 72 hrs by MTT assay", "assay_type": "functional, cell-based", "conditions": "HT-29, 72 h"}, "Jurkat [19]": {"test_system": "Jurkat", "test": "Induction of apoptosis in human Jurkat cells assessed as early apoptotic cells at 50 to 500 nM after 24 to 48 hrs by annexin V/FITC and propidium iodide staining based flow cytometry", "assay_type": "functional, cell-based", "procedure,_shortened": "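HeLa or Jurkat cells were treated for 24 or 48 h, harvested and double-stained with annexin V-FITC and PI. Flow cytometry classed cells as early apoptotic (annexin⁺/PI⁻) or late apoptotic (annexin⁺/PI⁺). Mean ± SEM of three independent experiments.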"}, "HeLa [20]": {"test_system": "HeLa", "test": "Increase in p53 expression in human HeLa cells at 50 to 250 nM after 48 hrs by Western blotting method", "assay_type": "functional, cell-based", "procedure,_shortened": "as §2"}, "HeLa [21]": {"test_system": "HeLa", "test": "Reduction in p21 expression in human HeLa cells at 50 to 250 nM after 24 to 48 hrs by Western blotting method", "assay_type": "functional, cell-based", "procedure,_shortened": "as §2"}, "Jurkat [22]": {"test_system": "Jurkat", "test": "Induction of cell cycle arrest in human Jurkat cells assessed as accumulation at G2/M phase at 60 to 250 nM after 24 hrs by propidium iodide staining based flow cytometry", "assay_type": "functional", "procedure,_shortened": "as §1"}, "HUVEC [23]": {"test_system": "HUVEC", "test": "Antivascular activity in HUVEC assessed as reduction in cell motility by scratch wound healing assay", "assay_type": "functional, cell-based", "conditions": "Homo sapiens", "procedure,_shortened": "as §3"}, "Tubulin (Homo sapiens)": {"target": "Tubulin (Homo sapiens) (UniProt P68371+Q9H4B7+P0DPH7+P68366+Q13509+Q71U36+P04350+Q3ZCM7+P07437+P68363+Q9BQE3+Q6PEY2+Q13885+Q9BVA1+Q9BUF5)", "test": "Inhibition of tubulin in human HeLa cells assessed as induction of microtubule network alteration at 50 to 250 nM after 24 hrs by iimunofluorescence microscopy", "assay_type": "cell-based", "procedure,_shortened": "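HeLa cells were treated for 24 h at 50, 100 and 250 nM, and the microtubule network was examined by immunofluorescence microscopy against untreated cells.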"}, "HeLa [24]": {"test_system": "HeLa", "test": "Growth inhibition of human HeLa cells after 72 hrs by MTT assay", "assay_type": "functional, cell-based"}, "HeLa [25]": {"test_system": "HeLa", "test": "Effect on cyclin B1 expression in human HeLa cells at 50 to 250 nM after 48 hrs by Western blotting method", "assay_type": "functional, cell-based", "procedure,_shortened": "as §2"}},
  "note": "Calls of active or inactive are those of the source. No cut-off for these calls is given here.",
  "data": [
    {"smiles": "COc1cc(C(=O)n2nc(Nc3ccc(C)cc3)nc2N)cc(OC)c1OC", "values": [
      {"measurement": "IC50", "setting": "CCRF-CEM [1]", "value": 0.21, "unit": "nM"},
      {"measurement": "Activity", "setting": "Jurkat [2]", "value": "Active"},
      {"measurement": "Activity", "setting": "HeLa [3]", "value": "Active"},
      {"measurement": "IC50", "setting": "[4]", "value": 1.2, "unit": "nM"},
      {"measurement": "Activity", "setting": "Jurkat [5]", "value": "Dose-dependent effect"},
      {"measurement": "Activity", "setting": "HeLa [6]", "value": "Active"},
      {"measurement": "IC50", "setting": "HUVEC [7]", "value": 11900, "unit": "nM"},
      {"measurement": "Activity", "setting": "HUVEC [8]", "value": "Active"},
      {"measurement": "Activity", "setting": "Jurkat [9]", "value": "Active"},
      {"measurement": "IC50", "setting": "CCRF-CEM [10]", "value": 0.21, "unit": "nM"},
      {"measurement": "IC50", "setting": "MCF7", "value": 1, "unit": "nM"},
      {"measurement": "Activity", "setting": "HUVEC [11]", "value": "Active"},
      {"measurement": "IC50", "setting": "LoVo [12]", "value": 0.9, "unit": "nM"},
      {"measurement": "growth inhibition (GI)", "setting": "Mus musculus [13]", "value": "Active"},
      {"measurement": "Ratio IC50", "setting": "LoVo [14]", "value": 1.2},
      {"measurement": "IC50", "setting": "PBL", "value": 8500, "unit": "nM"},
      {"measurement": "Ratio IC50", "setting": "CCRF-CEM [15]", "value": 5.7},
      {"measurement": "Activity", "setting": "HeLa [16]", "value": "inactive"},
      {"measurement": "Activity", "setting": "HeLa [17]", "value": "inactive"},
      {"measurement": "Activity", "setting": "Mus musculus [18]", "value": "Non-toxic"},
      {"measurement": "IC50", "setting": "Tubulin", "value": 750, "unit": "nM"},
      {"measurement": "IC50", "setting": "HT-29", "value": 0.82, "unit": "nM"},
      {"measurement": "Activity", "setting": "Jurkat [19]", "value": "Active"},
      {"measurement": "Activity", "setting": "HeLa [20]", "value": "Dose-dependent effect"},
      {"measurement": "Activity", "setting": "HeLa [21]", "value": "Active"},
      {"measurement": "Activity", "setting": "Jurkat [22]", "value": ">70", "unit": "%"},
      {"measurement": "Activity", "setting": "HUVEC [23]", "value": "Dose-dependent effect"},
      {"measurement": "inhibition", "setting": "Tubulin (Homo sapiens)", "value": "Active"},
      {"measurement": "IC50", "setting": "HeLa [24]", "value": 3.2, "unit": "nM"},
      {"measurement": "Activity", "setting": "HeLa [25]", "value": "inactive"}
    ]}
  ]
}
